Source: PubChem (Broad Institute)
GSIS activator = GLuc luminescence reporter in INS-1E cells, primary screen for activators of glucose-dependent secretion of insulin; INS-1E GLuc reporter insulin secretion, 2-3 h; activation, % at 16.6 µM; actives 0.61% (n = 370,000); AID 743287, 2014;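 active = lowest replicate activation of at least 40%, so every replicate reaches that level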
ERAP1 HTS inh = human ERAP1 aminopeptidase inhibitors, primary screen, biochemical, single point, plate reader. recombinant ERAP1, Leu-AMC fluorescence, 60 min. inhibition, % at 10.7 µM. Endoplasmic reticulum aminopeptidase 1 (Homo sapiens), Q9NZ08. actives 0.15% (n = 340,000). AID 652197, 2013;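 active = mean replicate inhibition of at least 30%, or all replicates individually reaching that 30% level; inactive = mean below 30% and not every replicate reaching it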
RAD52 anneal inh = RAD52 DNA annealing inhibitors, primary screen, biochemical, FRET, single point, set 2; DNA repair protein RAD52 homolog (Homo sapiens), P43351; AID 651710, 2012; recombinant RAD52 DNA annealing, FRET fluorescence; inhibition, % at 18.7 µM; actives 0.46% (n = 360,000);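 active = every replicate showing at least 50% inhibition; inconclusive = mean inhibition at least 50% but not in every replicate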
AF4-AF9 inh = inhibitors of AF4 peptide binding to AF9, primary screen, biochemical, AlphaScreen, biotin-AF4 peptide, FLAG-AF9, single point | inhibition, % at 10 µM | actives 0.47% (n = 350,000) | Protein AF-9 (Homo sapiens), P42568;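 active = every replicate reaching a set inhibition limit, whatever the replicate mean, cut at about 25% in these data; inconclusive = mean inhibition reaches that limit but some replicates miss it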
S100A4 MyoIIA = inhibitors of S100A4-myosin IIA peptide binding, primary screen, biochemical, fluorescence polarization, TAMRA-MyoIIA peptide. actives 0.14% (n = 360,000). inhibition, % at 10.7 µM;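 active = mean inhibition of at least 70% across replicates, with every replicate also reaching that level; inconclusive = mean inhibition reaches 70% but some replicates fall short; inactive = mean inhibition below 70%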
Target sequence (P26447 whole entry, looked up): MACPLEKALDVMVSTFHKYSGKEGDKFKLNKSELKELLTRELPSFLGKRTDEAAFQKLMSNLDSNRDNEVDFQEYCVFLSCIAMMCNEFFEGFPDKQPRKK
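assay system = human S100A4 monomer with TAMRA-labelled myosin IIA peptide | also added = labelled myosin peptide probe, 5 nM | incubation = 5 min between mix addition and reading | control set = DMSO and TFP controls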
Numbers stand for hits; n = inactive; u = inconclusive; x = no result shown. Shown are actives, neighbours in structure and some others; about 1.5% of the full set was active somewhere.

SMILES	GSIS activator	ERAP1 HTS inh	RAD52 anneal inh	AF4-AF9 inh	S100A4 MyoIIA
COc1ccc(/C=C2\N=C(c3ccccc3)N(c3ccc(C(=O)O)cc3)C2=O)cc1OC	71	n	n	n	n
CCOc1ccc(/C=C/C(=O)c2ccc(-c3ccccc3)cc2)cc1	46.7	x	x	x	x
CC(C)CC#Cc1ccc([C@@H]2[C@H]3CN(C(=O)Cc4cccnc4)CC(=O)N3[C@H]2CO)cc1	n	n	n	n	n
Cc1noc(C)c1NC(=O)N(C)C[C@H]1Oc2ccc(NC(=O)Cc3ccccc3)cc2CC(=O)N([C@H](C)CO)C[C@H]1C	n	n	n	n	n
CCCCc1nn2c(N)c(/C=C3\C=Nc4ccccc43)c(=O)nc2s1	n	x	x	x	x
O=C(C[C@H]1C=C[C@H](NS(=O)(=O)c2ccc(F)cc2)[C@H](CO)O1)NCCN1CCCCC1	n	n	n	n	n
CC(C)c1ccc(OCC(=O)NC(C)c2ccccc2)cc1 (stereo not given)	x	n	n	n	n
CC(C)NC(=O)Nc1ccc2c(c1)CC(=O)N([C@H](C)CO)C[C@@H](C)[C@@H](CN(C)Cc1ccc(C(F)(F)F)cc1)O2	n	n	n	n	n
CC(Nc1ccc(S(=O)(=O)N2CCN(C)CC2)cc1[N+](=O)[O-])c1ccccc1 (stereo not given)	n	n	n	n	n
COCCN(C(=O)c1c(C)noc1C)c1c(N)n(CC(C)C)c(=O)[nH]c1=O	n	82.6	n	n	n
COc1ccc(/C=N/NC(=O)Cn2nnc3ccccc32)cc1OC	70.5	n	n	n	n
CNC[C@@H]1Oc2ccc(N)cc2C(=O)N(C)C[C@@H]1C	n	x	x	x	x
COC1=Nc2ccccc2N2CCN=C12	n	n	n	n	n
COc1cc(CN2CC3(CN(C(C)=O)C3)c3c([nH]c4cc(OC)ccc34)[C@@H]2CO)cc(OC)c1	n	x	x	x	x
O=c1[nH]c(=O)c2[nH]c(=S)[nH]c2[nH]1	n	50	n	n	n
COc1ccc(S(=O)(=O)N2CCC3(CC2)CN(C(=O)CN(C)C)[C@@H](CO)c2c3c3ccc(OC)cc3n2C)cc1	n	n	n	35	n
C[C@@H](NC(=O)C[C@@H]1C[C@H]2c3cc(NC(=O)c4cccnc4)ccc3O[C@H]2[C@H](CO)O1)c1ccccc1	n	n	n	n	n
COc1ccc(CCC(=O)NC2CCCc3ccccc32)cc1OC (stereo not given)	n	32	n	n	n
O=C(NC1CCCC1)N1CC(=O)N2[C@H](C1)[C@@H](c1ccc(/C=C/c3ccccc3)cc1)[C@@H]2CO	n	n	n	25.4	n
O=C(NCc1ccncc1)c1cccc(S(=O)(=O)NCc2ccccc2)c1	n	n	n	n	n
Fc1ccc(CCNC(=S)Nc2ccc(F)cc2)cc1	x	n	n	n	n
CO[C@@H]1CN(C)C(=O)c2ccc(NC(=O)c3ccc(Oc4ccccc4)cc3)cc2OC[C@@H](C)NC[C@H]1C	n	n	n	n	n
CN(C)C(=O)c1ccc(-c2ccc(C3[C@H]4CNC[C@@H]3N4C(=O)Nc3cccc(Cl)c3)cc2)cc1 (stereo not given in full)	n	n	56	n	n
CC(=O)NC(c1ccccc1)c1cc(Cl)c2cccnc2c1O (stereo not given)	n	n	n	n	n
Cc1ccc(CNC(=O)CCCC(=O)c2ccccc2)cc1	n	n	n	n	n
SMILES	GSIS activator	ERAP1 HTS inh	RAD52 anneal inh	AF4-AF9 inh	S100A4 MyoIIA
O=C1C(Nc2ccc(O)cc2)=C/C(=N/S(=O)(=O)c2cccs2)c2ccccc21	n	n	n	63.4	n
O=C(c1cc(C(=O)N2CCOCC2)c2nc3ccccc3n2c1)c1cc(Cl)cc(Cl)c1O	n	x	n	27.3	n
Cc1cc(N=Nc2ccc(Cl)cc2)cc(CN2CCCC2)c1O	n	x	n	49	n
CCCCn1c(O)c(/C=C2\C=NN=C2c2ccccc2)sc1=S	119	x	x	x	x
COCCNc1nc(NCc2ccccc2)nc2ccsc12	x	n	n	n	n
COc1ccc(-c2ccc(=O)n(CC(=O)NC3CCc4ccccc43)n2)cc1OC (stereo not given)	47	n	n	n	n
C[C@@H]1CCCCO[C@@H](CN(C)Cc2ccc(C(=O)O)cc2)[C@H](C)CN([C@H](C)CO)C(=O)c2cc(NC(=O)c3ccncc3)ccc2O1	n	n	104	n	n
